The values below come from ChEMBL document CHEMBL1130014, “Mixed bis(thiosemicarbazone) ligands for the preparation of copper radiopharmaceuticals: synthesis and evaluation of tetradentate ligands containing two dissimilar thiosemicarbazone functions” (J Med Chem, 1997).

Data set [1] concerns the target Albumin (Homo sapiens, UniProt P02768). Nature of the data set: Binding of compound in order to assess the amount of free (non-albumin-associated) radiotracer present in solutions of human serum albumin (35 mg/mL saline). The procedure, abridged: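 ⁶⁷Cu complex (1–2 µL per 1 mL) mixed into freshly prepared albumin in normal saline. Within 2 min, loaded into 30,000 Da NMWL centrifugal ultrafilters and spun at once at 1000g, 20 min, 20 °C, 45° fixed-angle rotor. Filtrate and unfiltered solution γ-counted. Free % is the protein filtrate/unfiltered ratio divided by the same ratio in protein-free saline, ×100. Mean ± SD of 6–12 measurements.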

For data set [2], the target named is Serum albumin (Canis lupus familiaris) (UniProt P49822). Nature of the data set: Binding of compound in order to assess the amount of free (non-albumin-associated) radiotracer present in solutions of dog serum albumin (35 mg/mL saline).
The species named for data set [3] is Rattus norvegicus. In words: […] uptake of compound was determined in rat brain at 1 min following femoral injection of radiotracer. It counts as functional. In outline: (§1)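 Sprague–Dawley rats under ether anesthesia received the ⁶⁷Cu complex (~2 µCi in 0.2 mL) into the femoral vein. Dosing solution was saline with ca. 5% ethanol and ≤0.5% DMSO, filtered at 0.2 µm, with radiochemical purity by silica TLC (ethanol). Organ radioactivity is expressed as % injected dose per organ. Mean ± SD, three rats per time point.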

The species named for data set [4] is Rattus norvegicus. In words: […] uptake of compound was determined in rat brain at 120 min following femoral injection of radiotracer. It counts as functional. In outline: as §1
The species named for data set [5] is Rattus norvegicus. Nature of the data set: […] uptake of compound was determined in rat brain at 5 min following femoral injection of radiotracer. It counts as functional. In outline: as §1
For data set [6], the species on record is Rattus norvegicus. In words: […] uptake of compound was determined in rat heart at 1 min following femoral injection of radiotracer. It counts as functional, Myocardium. In outline: as §1
Data set [7] is filed under the species Rattus norvegicus. In words: […] uptake of compound was determined in rat heart at 120 min following femoral injection of radiotracer. It counts as functional, Myocardium. In outline: as §1
The species named for data set [8] is Rattus norvegicus. In words: […] uptake of compound was determined in rat heart at 5 min following femoral injection of radiotracer. It counts as functional, Myocardium. The procedure, abridged:
as §1

Chain of Albumin (P02768 whole entry): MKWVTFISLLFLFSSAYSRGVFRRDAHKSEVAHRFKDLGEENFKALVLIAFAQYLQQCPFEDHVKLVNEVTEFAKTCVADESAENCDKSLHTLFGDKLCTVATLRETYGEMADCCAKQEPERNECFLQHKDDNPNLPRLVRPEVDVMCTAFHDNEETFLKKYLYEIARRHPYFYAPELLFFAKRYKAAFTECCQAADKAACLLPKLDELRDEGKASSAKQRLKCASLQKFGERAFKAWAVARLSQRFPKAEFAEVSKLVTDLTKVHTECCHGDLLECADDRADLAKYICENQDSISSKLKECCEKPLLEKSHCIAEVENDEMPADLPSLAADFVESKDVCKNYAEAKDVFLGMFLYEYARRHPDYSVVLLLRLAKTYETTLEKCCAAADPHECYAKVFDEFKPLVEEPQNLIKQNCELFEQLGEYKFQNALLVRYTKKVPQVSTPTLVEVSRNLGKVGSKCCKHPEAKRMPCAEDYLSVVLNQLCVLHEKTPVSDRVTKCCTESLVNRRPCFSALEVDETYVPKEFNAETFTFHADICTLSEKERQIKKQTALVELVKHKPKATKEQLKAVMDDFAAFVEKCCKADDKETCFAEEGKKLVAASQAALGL
Chain of Serum albumin (Canis lupus familiaris) (P49822 whole entry, looked up): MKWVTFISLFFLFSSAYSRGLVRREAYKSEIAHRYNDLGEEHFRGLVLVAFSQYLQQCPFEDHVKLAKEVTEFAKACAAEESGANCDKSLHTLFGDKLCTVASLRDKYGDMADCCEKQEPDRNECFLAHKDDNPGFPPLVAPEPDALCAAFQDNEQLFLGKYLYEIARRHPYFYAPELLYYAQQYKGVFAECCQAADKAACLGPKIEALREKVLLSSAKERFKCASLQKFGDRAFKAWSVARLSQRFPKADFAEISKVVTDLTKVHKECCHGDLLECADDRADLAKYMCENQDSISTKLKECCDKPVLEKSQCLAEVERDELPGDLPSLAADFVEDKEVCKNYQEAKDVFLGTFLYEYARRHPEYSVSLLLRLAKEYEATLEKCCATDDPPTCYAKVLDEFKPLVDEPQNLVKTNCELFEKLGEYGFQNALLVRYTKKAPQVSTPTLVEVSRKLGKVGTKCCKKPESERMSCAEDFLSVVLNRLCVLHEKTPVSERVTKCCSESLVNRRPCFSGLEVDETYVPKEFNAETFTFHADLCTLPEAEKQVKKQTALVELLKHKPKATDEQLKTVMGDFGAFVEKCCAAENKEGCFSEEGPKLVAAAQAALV

Regarding “Copper complex of Propane-1,2-diylidene-N-thiourea-N-amino-methylaminomethanethione [listing 1 of 2 here]”, the Free complex in data set [1] came to 8.6%; in data set [2], 46.5%.

For `CC(/C=N/N=C(\S)N(C)C)=N\N=C(\N)S`, the Dose came out at 2.79% in data set [3]; 1.98% in data set [4]; 1.97% in data set [5]; 1.59% in data set [6]; 1.05% in data set [7]; 1.23% in data set [8].

Turning to `CC(/C=N/N=C(\S)N(C)C)=N\N=C(/S)N(C)C`, the Dose came out at 3.1% in data set [3], 2.2% in data set [5], 0.97% in data set [6] and 0.43% in data set [8].

As for `C/N=C(\S)N/N=C(C)/C=N/N=C(/N)S`, the Dose is listed as 1.72% in data set [3]; 1.67% in data set [4]; 1.81% in data set [5]; 2.84% in data set [6]; 2.59% in data set [7]; 2.86% in data set [8].

Turning to “Copper complex of Propane-1,2-diylidene-N-thiourea-N-amino-methylaminomethanethione [listing 2 of 2 here]”, the Free complex was 10.4% in data set [1] and 57.4% in data set [2].

In the case of `C/N=C(\S)N/N=C/C(C)=N/N=C(/N)S`, the Dose came out at 1.4% in data set [3]; 1.1% in data set [4]; 1.37% in data set [5]; 2.73% in data set [6]; 2.03% in data set [7]; 2.44% in data set [8].

“Copper complex of Propane-1,2-diylidene-N-amino-methylaminomethanethione-N-amino-dimethylaminomethanethione”: the figures for the Free complex in data set [1] and in data set [2] were 5.4% and 25.7%, respectively.

Turning to `C/N=C(\S)N/N=C/C(C)=N/N/C(S)=N/C`, the Dose amounted to 3% in data set [3]; 3.2% in data set [4]; 3% in data set [5]; 2.7% in data set [6]; 3.3% in data set [7]; 3.4% in data set [8].

In the case of “Propyl glyoxal bis(thiosemicarbazone)(67Cu-n-PrTS)”, the values for the Free complex in data set [1] and in data set [2] were 37% and 30.3%, respectively.

`C/N=C(\S)N/N=C(C)/C=N/N=C(\S)N(C)C`: the Dose in data set [3] is on record as 2.76%; in data set [4] it was 1.63%; in data set [5], 1.8%; in data set [6] it was 1.43%; in data set [7] it was 0.89%; in data set [8] it was 1.27%.

Regarding `CC(/C=N/N=C(/N)S)=N\N=C(\N)S` [PYRUVALDEHYDE BIS(THIOSEMICARBAZONE)(PTS)], the Dose in data set [3] worked out at 0.46%; in data set [5] it was 0.29%; in data set [6], 2.8%; in data set [8], 2.3%.

“Copper complex of Propane-1,2-diylidene-N-thiourea-N-amino-dimethylaminomethanethione”: the results for the Free complex in data set [1] and in data set [2] were 17.2% and 57.6%, respectively.
